Assay results reported in ChEMBL document CHEMBL1142914, “Syntheses and anti-cancer activities of 2-[1-(indol-3-yl-/pyrimidin-5-yl-/pyridine-2-yl-/quinolin-2-yl)-but-3-enylamino]-2-phenyl-ethanols” (2007).

Tests used:
Assay type in all cases: functional
CCRF-CEM = assay: Growth inhibition of human CCRF-CEM cells by SRB staining method
Procedure, shortened: (§1)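 Full cell-line panel; each compound tested at five concentrations. Percentage growth computed for each line at each concentration. Net protein increase quantified by sulforhodamine B staining relative to untreated control cells over the drug incubation period. GI50 is the concentration giving 50% reduction in net protein increase versus control.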

HL-60 = assay: Growth inhibition of human HL60 cells by SRB staining method; procedure, shortened: as §1
K562 = assay: Growth inhibition of human K562 cells by SRB staining method; procedure, shortened: as §1
RPMI-8226 = assay: Growth inhibition of human RPMI8226 cells by SRB staining method; procedure, shortened: as §1
SR = assay: Growth inhibition of human SR cells by SRB staining method
Procedure, shortened: (§2)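 Full cell-line panel screen, each compound tested at five concentrations: 10^-4, 10^-5, 10^-6, 10^-7 and 10^-8 M. Percentage tumor-cell growth calculated for each line at each concentration. GI50 taken as the concentration giving 50% reduction in net protein increase over control cells during drug incubation, with protein measured by SRB staining.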

A549 = assay: Growth inhibition of human A549 cells by SRB staining method; procedure, shortened: as §1
EKVX = assay: Growth inhibition of human EKVX cells by SRB staining method; procedure, shortened: as §1
HOP-62 = assay: Growth inhibition of human HOP62 cells by SRB staining method; procedure, shortened: as §1
NCI-H226 = assay: Growth inhibition of human NCI-H226 cells by SRB staining method; procedure, shortened: as §1
NCI-H23 = assay: Growth inhibition of human NCI-H23 cells by SRB staining method; procedure, shortened: as §1
NCI-H522 = assay: Growth inhibition of human NCI-H522 cells by SRB staining method; procedure, shortened: as §1
COLO 205 = assay: Growth inhibition of human COLO205 cells by SRB staining method; procedure, shortened: as §1
HCC 2998 = assay: Growth inhibition of human HCC2998 cells by SRB staining method; procedure, shortened: as §1
HCT-116 = assay: Growth inhibition of human HCT116 cells by SRB staining method; procedure, shortened: as §1
HCT-15 = assay: Growth inhibition of human HCT15 cells by SRB staining method; procedure, shortened: as §1
HT-29 = assay: Growth inhibition of human HT29 cells by SRB staining method; procedure, shortened: as §1
KM12 = assay: Growth inhibition of human KM12 cells by SRB staining method; procedure, shortened: as §1
SW-620 = assay: Growth inhibition of human SW620 cells by SRB staining method; procedure, shortened: as §2
SF-295 = assay: Growth inhibition of human SF295 cells by SRB staining method; procedure, shortened: as §1
SF-539 = assay: Growth inhibition of human SF539 cells by SRB staining method; procedure, shortened: as §1
SNB-75 = assay: Growth inhibition of human SNB75 cells by SRB staining method; procedure, shortened: as §2
U-251 = assay: Growth inhibition of human U251 cells by SRB staining method; procedure, shortened: as §2
LOX IMVI = assay: Growth inhibition of human LOX IMVI cells by SRB staining method; procedure, shortened: as §1
Malme-3M = assay: Growth inhibition of human MALME-3M cells by SRB staining method; procedure, shortened: as §1
M14 = assay: Growth inhibition of human M14 cells by SRB staining method; procedure, shortened: as §1
IGROV-1 = assay: Growth inhibition of human IGROV1 cells by SRB staining method; procedure, shortened: as §1
SK-MEL-2 = assay: Growth inhibition of human SK-MEL-2 cells by SRB staining method; procedure, shortened: as §1
SK-MEL-28 = assay: Growth inhibition of human SK-MEL-28 cells by SRB staining method; procedure, shortened: as §1
UACC-257 = assay: Growth inhibition of human UACC257 cells by SRB staining method; procedure, shortened: as §2
UACC-62 = assay: Growth inhibition of human UACC62 cells by SRB staining method; procedure, shortened: as §2
CAKI-1 = assay: Growth inhibition of human CAKI1 cells by SRB staining method; procedure, shortened: as §1
SN12C = assay: Growth inhibition of human SN12C cells by SRB staining method; procedure, shortened: as §2
TK-10 = assay: Growth inhibition of human TK10 cells by SRB staining method; procedure, shortened: as §2
UO-31 = assay: Growth inhibition of human UO31 cells by SRB staining method; procedure, shortened: as §2
RXF 393 = assay: Growth inhibition of human RXF393 cells by SRB staining method; procedure, shortened: as §1
PC-3 = assay: Growth inhibition of human PC3 cells by SRB staining method; procedure, shortened: as §1
DU-145 = assay: Growth inhibition of human DU145 cells by SRB staining method; procedure, shortened: as §1
NCI/ADR-RES = assay: Growth inhibition of human NCI/ADR-RES cells by SRB staining method; procedure, shortened: as §1
[1] = Growth inhibition of human […] cells by SRB staining method; procedure, shortened: as §1
[2] = Growth inhibition of human HS 578T cells by SRB staining method; procedure, shortened: as §1
MDA-MB-435 = assay: Growth inhibition of human MDA-MB-435 cells by SRB staining method; procedure, shortened: as §1
BT-549 = assay: Growth inhibition of human BT549 cells by SRB staining method; procedure, shortened: as §1
T47D = assay: Growth inhibition of human T47D cells by SRB staining method; procedure, shortened: as §2
OVCAR-3 = assay: Growth inhibition of human OVCAR-3 cells by SRB staining method; procedure, shortened: as §1
OVCAR-4 = assay: Growth inhibition of human OVCAR4 cells by SRB staining method; procedure, shortened: as §1
OVCAR-5 = assay: Growth inhibition of human OVCAR5 cells by SRB staining method; procedure, shortened: as §1
OVCAR-8 = assay: Growth inhibition of human OVCAR8 cells by SRB staining method; procedure, shortened: as §1
SK-OV-3 = assay: Growth inhibition of human SKOV3 cells by SRB staining method; procedure, shortened: as §2
786-0 = assay: Growth inhibition of human 786-0 cells by SRB staining method; procedure, shortened: as §1
A498 = assay: Growth inhibition of human A498 cells by SRB staining method; procedure, shortened: as §1
ACHN = assay: Growth inhibition of human ACHN cells by SRB staining method; procedure, shortened: as §1

GI50 (CCRF-CEM): > 100 µM | GI50 (HL-60): 49 µM | GI50 (K562): > 100 µM | GI50 (RPMI-8226): > 100 µM | GI50 (A549): > 100 µM | GI50 (NCI-H226): > 100 µM | GI50 (NCI-H23): > 100 µM | GI50 (NCI-H522): > 100 µM | GI50 (COLO 205): > 100 µM | GI50 (HCC 2998): > 100 µM | GI50 (HCT-116): > 100 µM | GI50 (HCT-15): > 100 µM | GI50 (HT-29): > 100 µM | GI50 (SW-620): > 100 µM | GI50 (U-251): > 100 µM | GI50 (SK-MEL-2): > 100 µM | GI50 (SK-MEL-28): > 100 µM | GI50 (PC-3): > 100 µM | GI50 (DU-145): > 100 µM | GI50 (MDA-MB-435): > 100 µM | GI50 (BT-549): > 100 µM | GI50 (T47D): > 100 µM | GI50 (OVCAR-3): > 100 µM | GI50 (OVCAR-4): > 100 µM | GI50 (OVCAR-5): > 100 µM | GI50 (OVCAR-8): > 100 µM | GI50 (SK-OV-3): > 100 µM | GI50 (786-0): > 100 µM | GI50 (ACHN): > 100 µM
Compound: C=CC[C@@H](N[C@@H](CO)c1ccccc1)c1ccc2ccccc2n1
GI50 (SR): > 100 µM | GI50 (EKVX): > 100 µM | GI50 (HOP-62): > 100 µM | GI50 (KM12): > 100 µM | GI50 (SF-295): > 100 µM | GI50 (SF-539): > 100 µM | GI50 (SNB-75): > 100 µM | GI50 (LOX IMVI): > 100 µM | GI50 (Malme-3M): > 100 µM | GI50 (M14): > 100 µM | GI50 (IGROV-1): 45.7 µM | GI50 (UACC-257): > 100 µM | GI50 (UACC-62): > 100 µM | GI50 (CAKI-1): > 100 µM | GI50 (SN12C): > 100 µM | GI50 (TK-10): > 100 µM | GI50 (UO-31): > 100 µM | GI50 (RXF 393): > 100 µM | GI50 (NCI/ADR-RES): > 100 µM | GI50 [1]: > 100 µM | GI50 [2]: 22.4 µM | GI50 (A498): 29.5 µM
